The record followed here is ChEMBL document CHEMBL2346570, “Small-molecule inhibitors of cytokine-mediated STAT1 signal transduction in β-cells with improved aqueous solubility” (J Med Chem, 2013).

Data set [1] can be described thus: Cytoprotective activity in rat INS-1E cells assessed as suppression of cytokine-induced caspase-3/7 activation after 48 hrs by luminescence assay. The data set is classed as functional, cell-based. Put shortly:
(§1)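 INS-1E β-cells exposed to a cytokine mixture (IFN-γ at 500 ng/mL; IL-1β and TNF-α lowered 20- and 10-fold from standard levels) with compound for 48 h; caspase-3/7 activation read as apoptosis. IC50 from dose-response in three replicates; maximum activity expressed as % rescue from cytokine-induced caspase-3/7 activation.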

Data set [2] can be described thus: Thermodynamic solubility in PBS at pH 7.4 after 24 hrs by UPLC-MS analysis. The data set is classed as physicochemical. The conditions noted are these: for solubility thermodynamic at 24 h: PBS, pH 7.4, read-out: Therm_solubility. Put shortly: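 Thermodynamic solubility assay in phosphate buffered saline, pH 7.4.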
The nature of data set [3]: Cytoprotective activity in rat INS-1E cells assessed as suppression of cytokine-induced caspase-3/7 activation after 48 hrs by luminescence assay relative to control. The data set is classed as functional. Put shortly: as §1
Data set [4] concerns INS-1E. The experiment in a line: Inhibition of IFNgamma-induced JAK1/JAK2 signaling in rat INS-1E cells assessed as STAT1 nuclear translocation at 10 uM after 30 mins by immunofluorescence assay. The data set is classed as cell-based. Put shortly: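 IFN-γ-stimulated INS-1E β-cells, with or without compound, for 30 min; cells fixed and STAT1 subcellular (cytoplasm vs nucleus) localization monitored by immunofluorescence imaging.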

Data set [5] relates to INS-1E. The experiment in a line: Effect on total STAT1 level in rat INS-1E cells at 10 uM after 30 mins by Western blotting analysis. It is filed as functional, cell-based. On the technique in general: A western blot detects proteins with antibodies after separation by electrophoresis.
Data set [6] has as its system INS-1E. In words: Inhibition of JAK1/JAK2 in rat INS-1E cells assessed as inhibition of IFNgamma-induced STAT1 phosphorylation at Tyr701 and Ser727 at 10 uM after 30 mins by Western blotting analysis. The data set is classed as cell-based. Put shortly: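 INS-1E β-cells treated with IFN-γ with or without compound for 30 min; STAT1 phosphorylation at Tyr701 and Ser727 assessed by Western blotting.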

≈ marks a conversion by molar mass, not a printed value. Calls of active or inactive are those of the source. The rule behind the calls is not given here.

For `C[C@@H]1CN([C@@H](C)CO)C(=O)c2cccc(NC(=O)Nc3cccc4cnccc34)c2O[C@H]1CN(C)S(=O)(=O)c1ccc2c(c1)OCCO2`, the IC50 – broadly, the point on the concentration scale where inhibition reaches its midpoint – in data set [1] stood at 4.65 µM. For the same molecule, the solubility thermodynamic at 24 h in data set [2] amounted to 60.5 µM (≈ 40.9 µg/mL). The “%max” value in data set [3] worked out at 59%.

For the molecule `C[C@@H]1CN([C@@H](C)CO)C(=O)c2cccc(NC(=O)Nc3cccc4ccncc34)c2O[C@H]1CN(C)S(=O)(=O)c1ccc2c(c1)OCCO2`, in data set [2], the solubility thermodynamic at 24 h came out at 101 µM (≈ 68.5 µg/mL).

As for `C[C@@H]1CN([C@@H](C)CO)C(=O)c2cccc(NC(=O)Nc3cncc4ccccc34)c2O[C@H]1CN(C)S(=O)(=O)c1ccc2c(c1)OCCO2`, the IC50 in data set [1] was 4.1 µM. Further, the solubility thermodynamic at 24 h in data set [2] is 84.9 µM (≈ 57.4 µg/mL). In data set [3], the “%max” value was determined as 31%.

With `C[C@@H]1CN([C@@H](C)CO)C(=O)c2cccc(NC(=O)NCc3cccc4ccccc34)c2O[C@H]1CN(C)S(=O)(=O)c1ccc2c(c1)OCCO2`, the IC50 in data set [1] is above 20 µM. The solubility thermodynamic at 24 h in data set [2] turned out to be 0.1 µM (≈ 0.0689 µg/mL). Moreover, the inhibition entry in the data set with INS-1E [4], with INS-1E [5] and in the data set with INS-1E [6] was “inactive” in each case.

On to `C[C@@H]1CN([C@@H](C)CO)C(=O)c2cccc(NC(=O)Nc3cccc4ncccc34)c2O[C@H]1CN(C)S(=O)(=O)c1ccc2c(c1)OCCO2`, for which the IC50 in data set [1] came out at 1.62 µM. Further, the solubility thermodynamic at 24 h in data set [2] came to 138 µM (≈ 93.6 µg/mL). For the same molecule, the “%max” value in data set [3] worked out at 41%.

For `C[C@@H]1CN([C@@H](C)CO)C(=O)c2cccc(NC(=O)N(C)c3cccc4ccccc34)c2O[C@H]1CN(C)S(=O)(=O)c1ccc2c(c1)OCCO2`, the IC50 in data set [1] stood at 4.74 µM. Moreover, the solubility thermodynamic at 24 h in data set [2] is 11.2 µM (≈ 7.71 µg/mL). Besides, in data set [3], the “%max” value is 15%.

Consider `C[C@@H]1CN([C@@H](C)CO)C(=O)c2cccc(NC(=O)Nc3cccc4ccccc34)c2O[C@H]1CN(C)S(=O)(=O)c1ccc2c(c1)OCCO2`, for which, in data set [1], the 50% inhibitory concentration (IC50) is 1.66 µM. In data set [2] (buffer, pH 7.4, 24 h), the Therm_solubility was found to be 0.1 µM. Further, in data set [3], the “%max” value is 71%. For the same molecule, the inhibition result in the data set with INS-1E [4] and in the data set on INS-1E [6] was “Active” throughout. Also, the inhibition result with INS-1E [5] is “inactive”.

Regarding `C[C@@H]1CN([C@@H](C)CO)C(=O)c2cccc(NC(=O)Nc3ccnc4ccccc34)c2O[C@H]1CN(C)S(=O)(=O)c1ccc2c(c1)OCCO2`, the IC50 in data set [1] is above 20 µM. The solubility thermodynamic at 24 h in data set [2] was determined as 30.3 µM (≈ 20.5 µg/mL).

For `C[C@@H]1CN([C@@H](C)CO)C(=O)c2cccc(NC(=O)Nc3cccc4cccnc34)c2O[C@H]1CN(C)S(=O)(=O)c1ccc2c(c1)OCCO2`, the IC50 in data set [1] is 3.26 µM. Besides, in data set [2], the solubility thermodynamic at 24 h was determined as 1.8 µM (≈ 1.22 µg/mL). Also, the “%max” value in data set [3] is given as 69%. Also, the inhibition entry in the data set on INS-1E [4] and with INS-1E [6] was “Active” in each case. In addition, in the data set with INS-1E [5], the inhibition entry is “inactive”.

In the case of `C[C@@H]1CN([C@@H](C)CO)C(=O)c2cccc(NC(=O)Nc3nccc4ccccc34)c2O[C@H]1CN(C)S(=O)(=O)c1ccc2c(c1)OCCO2`, the IC50 in data set [1] came out at 1.05 µM. The solubility thermodynamic at 24 h in data set [2] turned out to be 0.7 µM (≈ 0.473 µg/mL). In data set [3], the “%max” value worked out at 21%.
